# High-throughput results as filed in PubChem BioAssay.
# Sampled rows, rich in hits. Any-hit rate of the full collection: about 5.9%.
# Fibroblast inh = blocks proliferation of human lung fibroblasts. viability, % at 10 µM. 85,000 compounds, 1.1% hits. LL 47 human lung fibroblast viability, ATP luminescence; hits give low values;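 active = viability at or below 50% in the single dose screen; inactive = viability above 50%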;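 note: compound exposure lasted 72 h before the ATP readout; 100% = median luminescence of untreated cell-only wells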
#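 Times – overnight cell rest, 72 h compound treatment at 37 °C · Test system – human lung fibroblast line LL 47, low passage · Amount – 1,150 cells in each well · Controls – cell-only wells, no compound · Doses – 0.1% DMSO in all compound wells · Measured by – CellTiter-Glo luminescence · Buffer or medium – IMEM plus 15% FBS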
# H69AR inhibit = blocks growth of human H69AR lung tumor cells; H69AR lung tumor viability, ATP luminescence, 72 h; hits give low values; viability, % at 10 µM; 85,000 compounds, 6% hits;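 active = viability at or below 40%; inactive = viability above 40%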;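 note: multidrug resistant small cell line overexpressing MRP-1 efflux transporter; 100% = mean luminescence of untreated control wells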
# MT1-MMP txn act = activates MT1-MMP transcription | HT1080 MT1-MMP promoter luciferase reporter, luminescence, overnight; hits give high values | activation factor at 10 µM | 86,000 compounds, 0.16% hits | AID 750;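 active = activation factor of at least 2 for MT1-MMP transcription at 10 µM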
# Jurkat viability = reduces viability or proliferation of Jurkat cells. Jurkat E6.1 viability, ATP luminescence, 48 h. inhibition, % at 4 µM. 56,000 compounds, 1.2% hits. AID 463;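 active = inhibition above the mean inhibition of all tested compounds plus 3 SD, cut at about 28% in these data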
# HUVEC prolif 384 = inhibitors of human endothelial cell proliferation; 86,000 compounds, 1.1% hits; viability, % at 10 µM (by protocol); AID 648; HUVEC proliferation, CellTiter-Glo luminescence, 72 h; hits give low values;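 active = viability at or below 30%; inactive = viability above 30%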;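 note: 100% = median luminescence of DMSO-only cell control wells on each plate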
# PTK2B oligo ant = Pyk2 (human) oligomerization antagonism; Q14289; Q293 cells, Pyk2 FERM NanoBiT luminescence; hits give low values; z-score (the deposit names both 25 µM and 10 µM); 99,000 compounds, 0.83% hits;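 active = Z-score of -3 or lower, scaled per plate to the spread of control and sample wells; inactive = z-score above -3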;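 note: negative z-score means lost luminescence so less FERM oligomerization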
# Target sequence (Q14289 whole entry, looked up): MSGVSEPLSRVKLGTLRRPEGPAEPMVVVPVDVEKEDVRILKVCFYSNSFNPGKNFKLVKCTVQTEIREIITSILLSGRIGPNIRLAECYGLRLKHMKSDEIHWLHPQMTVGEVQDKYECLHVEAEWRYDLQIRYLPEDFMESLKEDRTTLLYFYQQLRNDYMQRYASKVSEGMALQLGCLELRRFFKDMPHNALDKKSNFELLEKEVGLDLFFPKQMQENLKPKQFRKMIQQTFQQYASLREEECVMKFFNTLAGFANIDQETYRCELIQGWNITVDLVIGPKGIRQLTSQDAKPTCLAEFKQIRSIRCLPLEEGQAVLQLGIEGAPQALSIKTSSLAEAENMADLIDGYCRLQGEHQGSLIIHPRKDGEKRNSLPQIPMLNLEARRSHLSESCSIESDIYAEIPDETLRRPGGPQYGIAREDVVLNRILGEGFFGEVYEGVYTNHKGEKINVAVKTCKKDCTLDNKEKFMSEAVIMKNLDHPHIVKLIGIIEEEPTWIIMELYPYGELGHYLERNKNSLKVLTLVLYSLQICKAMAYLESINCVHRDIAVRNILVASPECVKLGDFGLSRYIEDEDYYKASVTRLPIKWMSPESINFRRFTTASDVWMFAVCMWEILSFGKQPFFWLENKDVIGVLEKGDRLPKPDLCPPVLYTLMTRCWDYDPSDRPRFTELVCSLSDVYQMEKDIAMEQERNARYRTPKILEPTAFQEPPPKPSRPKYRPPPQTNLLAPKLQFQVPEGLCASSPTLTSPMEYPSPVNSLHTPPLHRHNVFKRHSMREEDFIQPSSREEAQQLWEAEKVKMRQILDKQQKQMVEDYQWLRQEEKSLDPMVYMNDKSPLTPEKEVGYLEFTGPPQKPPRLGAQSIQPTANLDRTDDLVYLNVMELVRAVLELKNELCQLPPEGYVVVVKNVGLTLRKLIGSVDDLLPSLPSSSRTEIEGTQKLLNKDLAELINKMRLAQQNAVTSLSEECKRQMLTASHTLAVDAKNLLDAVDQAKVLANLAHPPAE
# Numbers without * were called inactive; x = no result shown.
SMILES,Fibroblast inh,H69AR inhibit,MT1-MMP txn act,Jurkat viability,HUVEC prolif 384,PTK2B oligo ant
Cc1ccccc1NC1=C(Cl)C(=O)OC1OC(=O)c1ccco1 (centres undefined),101.4,9.9*,1.1,x,76.0,-0.56
O=C1CC(c2ccco2)Cc2nc(Nc3nc(-c4ccccc4)c4ccccc4n3)ncc21 (centres undefined),25.3*,x,1.1,-0.9,54.5,-0.94
O=C1C(=O)N(CCCn2ccnc2)C(c2cccnc2)/C1=C(/O)c1ccc(F)cc1 (centres undefined),99.1,87.5,1,-5.0,99.2,0
Cc1nnc(NC(=O)Cn2cnc3c2c(=O)n(C)c(=O)n3C)s1,97.8,94.0,1,x,100.1,-0.04
Nc1nonc1-c1nc2ccccc2n1CC(=O)O,100.2,93.6,1.3,x,91.8,0.72
Cn1nc(-c2ccc(C(=O)Nc3cccc(Cl)c3)cc2)c2ccccc2c1=O,51.8,4.3*,1,x,41.0,0.4
Cc1ccc(NC(=O)c2ccc(-c3nn(C)c(=O)c4ccccc34)cc2)cc1,106.1,34.6*,1.1,x,67.0,-0.81
COC(=O)c1sccc1NC(=O)CSc1ccccc1NS(=O)(=O)c1ccc(Cl)cc1,x,x,x,x,x,-1.8
Fc1ccc(C(c2nnnn2Cc2cccs2)N2CCN(c3ccccc3)CC2)cc1 (centres undefined),96.5,94.5,1.1,x,118.2,-3.54*
O=C(NCc1cccnc1)c1c[nH]c2cc3c(cc2c1=O)OCCO3,88.6,79.9,1.8,94.4*,83.4,0.84
COc1cccc(O[C@@H]2O[C@@H]3COC(C)(C)O[C@H]3[C@H](O)[C@H]2NC(C)=O)c1,103.9,96.3,1.2,x,94.8,-0.17
COc1ccc(-c2nc3c(Br)c(N)c(Br)cc3o2)cc1,80.3,29.1*,1.7,x,59.6,1.55
Cc1ccccc1P(=O)(CO)c1ccccc1C,99.6,104.6,1.2,1.0,98.1,-0.11
O=C1/C(=C/c2ccccc2)Nc2ccccc21,x,x,x,x,x,-0.77
COc1ccc(C(c2nnnn2Cc2ccccc2)N2CCN(C(=O)c3ccco3)CC2)cc1OC (centres undefined),101.4,98.7,1.1,0.9,94.4,-0.56
c1ccc(CC2CCN(C3=Nc4cccc5cccc3c45)CC2)cc1,77.0,26.4*,1.5,x,7.2*,-0.24
COc1ccc(Cn2nnnc2C(c2cccs2)N2CCN(c3ccccc3)CC2)cc1 (centres undefined),99.9,84.4,1.2,10.5,99.7,-1.86
CCOc1cc2[nH]c(=S)n(CCC(=O)N3CCc4ccccc4C3)c(=O)c2cc1OCC,78.4,28.5*,0.9,x,76.8,0.58
CCOc1cc(NC(=O)C2CC2)c(OCC)cc1NC(=O)c1ccccn1,106.5,x,1.2,-10.7,95.3,-3.23*
O=C(Nc1ccccc1-c1nc2ccccc2s1)c1ccc(Br)o1,96.2,14.9*,1.1,x,47.4,-0.47
CNc1c([N+](=O)[O-])cnn1-c1ccc(Cl)cc1,x,x,x,x,x,1.45
COCCNC(=O)c1noc2c1CCc1cc(OC)ccc1-2,107.0,102.8,1.5,-1.7,109.7,0.98
Cc1nn(-c2cc(N3CCCCC3)ccc2[N+](=O)[O-])c(=O)c2ccccc12,101.8,86.9,1.2,x,103.3,-3.76*
NC(=O)CSc1nc(-c2ccccc2Cl)ns1,93.8,92.8,1.3,3.9,89.4,-0.11
COc1cc2nc(NC(=O)c3ccccc3)[nH]c(=O)c2cc1OC,101.1,64.8,1,x,102.7,-1.76
SMILES,Fibroblast inh,H69AR inhibit,MT1-MMP txn act,Jurkat viability,HUVEC prolif 384,PTK2B oligo ant
O=C(c1cc2ccccc2oc1=O)N(Cc1ccccc1)Cc1ccc2c(c1)OCO2,93.7,108.7,2.5*,x,87.4,-3.14*
Cc1ccc2nc(SCCC(=O)O)cc(C)c2c1,94.7,75.4,1.1,x,82.9,0.38
COc1ccc2c(c1)[nH]c1c(N3CCN(Cc4ccc5c(c4)OCO5)CC3)ncnc12,x,x,1,x,x,-2.86
Cc1ccc(C)c(NC(=O)c2nnn(Cc3ccccc3C)c2N)c1,95.9,92.0,1.2,7.2,90.0,-0.13
Fc1ccc(-c2nnc3ccc(N4CCc5ccccc5C4)nn23)cc1,93.9,42.2,0.9,3.0,71.7,x
CCN(CC)S(=O)(=O)c1ccc2oc(C(=O)NCc3ccc(C)cc3)c(C)c2c1,88.2,38.3*,1.2,x,85.3,-0.88
COc1cc(/C=C/c2ccc3cccc(OC)c3n2)c(OC(C)=O)c([N+](=O)[O-])c1,94.5,6.1*,1,x,15.4*,-1.41
COc1ccc(OC)c(-c2csc(N(Cc3ccco3)C(=O)c3cccs3)n2)c1,97.8,8.8*,1,2.2,91.8,-0.9
CSc1nc2c(c(-c3ccc(O)cc3)c1C#N)CCC2,94.2,26.2*,1,8.8,83.0,-1.84
Clc1cccc2sc(N3CCOCC3)nc12,97.2,93.3,2.1*,7.4,97.9,0.43
CN1CCN(CC#CCn2c3ccccc3c3ccccc32)CC1,94.9,63.3,1.3,-0.3,72.9,0.18
CC(C)CNC(=O)C1CCN(c2ccc(S(=O)(=O)N3CCOCC3)cc2Cl)CC1,94.6,91.9,1,12.8,97.0,1.25
COc1ccc(OC)c(C(c2nnnn2C2CCCC2)N2CCN(c3ccccc3)CC2)c1 (centres undefined),95.1,90.7,1.1,7.5,115.6,-3.53*
COc1ccc(C(c2nnnn2Cc2cccs2)N2CCN(c3ccccc3F)CC2)cc1OC (centres undefined),91.8,76.3,1.1,-3.6,96.0,-3.65*
Cc1cccc(NC(=O)C2NC(=O)CC2c2ccccc2)c1C (centres undefined),99.8,100.1,x,x,121.7,x
Cc1cc(C)n(-c2ccc(C(=O)Nc3nc4ccccc4s3)cc2)n1,102.2,15.2*,1.6,3.7,60.2,-0.71
COc1ccc(C2C3=C(CCCC3=O)Nc3nc4ccccc4n32)c(OC)c1OC (centres undefined),105.6,95.1,1.1,0.4,102.2,x
CCOC(=O)c1ccc2c(c1)C(=O)N(C1CCCCC1)C2=O,100.5,94.2,1.1,-5.6,107.0,-1.32
Cc1cccc(N2CCN(C(=O)c3ccc4ncsc4c3)CC2)c1C,x,x,x,x,x,0.17
c1ccc2c(c1)oc1c(Nc3ccc(CN4CCOCC4)cc3)ncnc12,97.9,3.5*,1.1,12.8,5.4*,-0.02
Cc1ccc(C(=O)c2c(C)oc3c2C(=O)C(=O)c2ccccc2-3)cc1,2.1*,1.0*,1.5,x,56.8,-3.78*
O=C1NCCCC2c3c(cc(Br)c(O)c3Br)OC12N1CCOCC1 (centres undefined),108.7,99.7,1.2,-10.0,100.0,0.58
Cc1ccc(C(=O)N2CCN3C(=O)c4ccccc4C23c2ccc(Cl)cc2)cc1 (centres undefined),61.0,33.5*,x,x,66.4,-1.37
COc1ccc(/C=N/N=C2/NC(=O)C(c3ccccc3)(c3ccccc3)S2)cc1,108.0,97.8,1,x,102.4,-0.04
c1ccc(-c2cccc(-c3ccccn3)n2)nc1,29.1*,8.8*,0.6,87.1*,10.0*,0.46
COc1cccc(-n2nnc3c(=O)n(Cc4ccc(F)cc4)cnc32)c1,98.8,79.8,1.2,x,94.9,-0.63
